Measured values: ChEMBL document CHEMBL5724801, “EUbOPEN Chemogenomics Library - Multiplex” (2024)
“And” between values parts separate entries of the source, which are not always exact repeats. Equal values may be shown once.

Test system: U2OS
Assay: Multiplex assay against U2OS
Assay type: toxicity, cell-based
Details: human
In short: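 Live cells carried four stains from seeding: Hoechst33342, BioTracker Green Microtubule Cytoskeleton Dye, MitoTracker Red and Annexin V Alexa Fluor 680. They were imaged on a CQ1 microscope at 37°C and 5% CO2 after compound addition. Using CellPathfinder machine-learning gating, cells were split into Hoechst high-intensity objects or normal cells, normal cells into healthy, pyknosed or fragmented nuclei, and pyknosed cells into mitotic or apoptotic; tubulin, mitochondrial-mass and membrane-permeability phenotypes are per cents of healthy-nucleus cells.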

[1] = 12 h, 1 µM, compound concentration 1 uM
[2] = 12 h, 10 µM, compound concentration 10 uM
[3] = 24 h, 1 µM, compound concentration 1 uM
[4] = 24 h, 10 µM, compound concentration 10 uM
[5] = 48 h, 1 µM, compound concentration 1 uM
[6] = 48 h, 10 µM, compound concentration 10 uM

CC(=O)NCCc1c(Cc2ccccc2)[nH]c2ccccc12 [LUZINDOLE]
Population Apoptotic (%) [1]: 72% and 100%
Population Fragmented Nuclei (%) [1]: 25% and 19%
Population Healthy Nuclei (%) [1]: 65% and 77%
Population Hoechst High Intensity Objects (%) [1]: 3% and 2%
Population Membrane Permeable-Phenotype (%) [1]: 3% and 6%
Population Mitochondria Different-Phenotype (%) [1]: 4% and 2%
Population Normal (%) [1]: 96% and 97%
Population Pyknosed Nuclei (%) [1]: 9% and 3%
Population Tubulin-Different-Phenotype (%) [1]: 1% and 2%
Total Cell Count [1]: 233 and 134
Population Apoptotic (%) [2]: 81% and 76%
Population Fragmented Nuclei (%) [2]: 26% and 13%
Population Healthy Nuclei (%) [2]: 65% and 78%
Population Hoechst High Intensity Objects (%) [2]: 2% and 1%
Population Membrane Permeable-Phenotype (%) [2]: 8% and 5%
Population Mitochondria Different-Phenotype (%) [2]: 3% and 2%
Population Mitotic Cells (%) [2]: 18% and 23%
Population Normal (%) [2]: 97% and 98%
Population Pyknosed Nuclei (%) [2]: 7%
Population Tubulin-Different-Phenotype (%) [2]: 4% and 3%
Total Cell Count [2]: 291 and 179
Population Apoptotic (%) [3]: 90% and 88%
Population Fragmented Nuclei (%) [3]: 19% and 18%
Population Healthy Nuclei (%) [3]: 68% and 70%
Population Hoechst High Intensity Objects (%) [3]: 4% and 0%
Population Membrane Permeable-Phenotype (%) [3]: 2% and 5%
Population Mitochondria Different-Phenotype (%) [3]: 3% and 1%
Population Mitotic Cells (%) [3]: 10% and 11%
Population Normal (%) [3]: 95% and 99%
Population Pyknosed Nuclei (%) [3]: 12% and 10%
Population Tubulin-Different-Phenotype (%) [3]: 3% and 4%
Total Cell Count [3]: 260 and 156
Population Apoptotic (%) [4]: 88% and 85%
Population Fragmented Nuclei (%) [4]: 25% and 11%
Population Healthy Nuclei (%) [4]: 66% and 80%
Population Hoechst High Intensity Objects (%) [4]: 2% and 0%
Population Membrane Permeable-Phenotype (%) [4]: 6%
Population Mitochondria Different-Phenotype (%) [4]: 3% and 1%
Population Mitotic Cells (%) [4]: 12% and 15%
Population Normal (%) [4]: 97% and 99%
Population Pyknosed Nuclei (%) [4]: 7% and 8%
Population Tubulin-Different-Phenotype (%) [4]: 4% and 3%
Total Cell Count [4]: 342 and 236
Population Apoptotic (%) [5]: 91% and 80%
Population Fragmented Nuclei (%) [5]: 16% and 11%
Population Healthy Nuclei (%) [5]: 74% and 77%
Population Hoechst High Intensity Objects (%) [5]: 2% and 1%
Population Membrane Permeable-Phenotype (%) [5]: 3% and 8%
Population Mitochondria Different-Phenotype (%) [5]: 2% and 1%
Population Mitotic Cells (%) [5]: 8% and 20%
Population Normal (%) [5]: 97% and 98%
Population Pyknosed Nuclei (%) [5]: 9% and 11%
Population Tubulin-Different-Phenotype (%) [5]: 2% and 4%
Total Cell Count [5]: 395 and 217
Population Apoptotic (%) [6]: 89% and 100%
Population Fragmented Nuclei (%) [6]: 21% and 11%
Population Healthy Nuclei (%) [6]: 69% and 82%
Population Hoechst High Intensity Objects (%) [6]: 2% and 1%
Population Membrane Permeable-Phenotype (%) [6]: 6% and 5%
Population Mitochondria Different-Phenotype (%) [6]: 3% and 2%
Population Mitotic Cells (%) [6]: 10% and 0%
Population Normal (%) [6]: 97% and 98%
Population Pyknosed Nuclei (%) [6]: 8% and 5%
Population Tubulin-Different-Phenotype (%) [6]: 3%
Total Cell Count [6]: 446 and 354

CN1CCN2c3ccccc3Cc3ccccc3C2C1.Cl (stereo not drawn) [MIANSERIN HYDROCHLORIDE]
Population Apoptotic (%) [1]: 91% and 83%
Population Fragmented Nuclei (%) [1]: 35% and 16%
Population Healthy Nuclei (%) [1]: 56% and 77%
Population Hoechst High Intensity Objects (%) [1]: 3% and 1%
Population Membrane Permeable-Phenotype (%) [1]: 7% and 3%
Population Mitochondria Different-Phenotype (%) [1]: 4% and 3%
Population Mitotic Cells (%) [1]: 8% and 16%
Population Normal (%) [1]: 96% and 98%
Population Pyknosed Nuclei (%) [1]: 7% and 5%
Population Tubulin-Different-Phenotype (%) [1]: 5% and 2%
Total Cell Count [1]: 162 and 109
Population Apoptotic (%) [2]: 78% and 86%
Population Fragmented Nuclei (%) [2]: 23% and 12%
Population Healthy Nuclei (%) [2]: 68% and 77%
Population Hoechst High Intensity Objects (%) [2]: 2% and 1%
Population Membrane Permeable-Phenotype (%) [2]: 7% and 1%
Population Mitochondria Different-Phenotype (%) [2]: 3% and 2%
Population Mitotic Cells (%) [2]: 21% and 13%
Population Normal (%) [2]: 97% and 98%
Population Pyknosed Nuclei (%) [2]: 8% and 10%
Population Tubulin-Different-Phenotype (%) [2]: 4% and 0%
Total Cell Count [2]: 277 and 152
Population Apoptotic (%) [3]: 88% and 75%
Population Fragmented Nuclei (%) [3]: 34% and 23%
Population Healthy Nuclei (%) [3]: 56% and 70%
Population Hoechst High Intensity Objects (%) [3]: 1% and 2%
Population Membrane Permeable-Phenotype (%) [3]: 6% and 4%
Population Mitochondria Different-Phenotype (%) [3]: 1% and 3%
Population Mitotic Cells (%) [3]: 11% and 25%
Population Normal (%) [3]: 98% and 97%
Population Pyknosed Nuclei (%) [3]: 8% and 5%
Population Tubulin-Different-Phenotype (%) [3]: 4% and 3%
Total Cell Count [3]: 197 and 142
Population Apoptotic (%) [4]: 69% and 93%
Population Fragmented Nuclei (%) [4]: 21% and 13%
Population Healthy Nuclei (%) [4]: 68% and 77%
Population Hoechst High Intensity Objects (%) [4]: 1% and 2%
Population Membrane Permeable-Phenotype (%) [4]: 9% and 7%
Population Mitochondria Different-Phenotype (%) [4]: 2% and 3%
Population Normal (%) [4]: 98% and 97%
Population Pyknosed Nuclei (%) [4]: 10% and 8%
Population Tubulin-Different-Phenotype (%) [4]: 2%
Total Cell Count [4]: 319 and 183
Population Apoptotic (%) [5]: 78%
Population Fragmented Nuclei (%) [5]: 28% and 19%
Population Healthy Nuclei (%) [5]: 65% and 71%
Population Hoechst High Intensity Objects (%) [5]: 2% and 1%
Population Membrane Permeable-Phenotype (%) [5]: 5% and 4%
Population Mitochondria Different-Phenotype (%) [5]: 2% and 3%
Population Mitotic Cells (%) [5]: 21%
Population Normal (%) [5]: 97% and 98%
Population Pyknosed Nuclei (%) [5]: 5% and 9%
Population Tubulin-Different-Phenotype (%) [5]: 4% and 2%
Total Cell Count [5]: 269 and 206
Population Apoptotic (%) [6]: 91% and 87%
Population Fragmented Nuclei (%) [6]: 18% and 15%
Population Healthy Nuclei (%) [6]: 71% and 73%
Population Hoechst High Intensity Objects (%) [6]: 4% and 2%
Population Membrane Permeable-Phenotype (%) [6]: 4%
Population Mitochondria Different-Phenotype (%) [6]: 2% and 3%
Population Mitotic Cells (%) [6]: 8% and 12%
Population Normal (%) [6]: 95% and 97%
Population Pyknosed Nuclei (%) [6]: 9% and 11%
Population Tubulin-Different-Phenotype (%) [6]: 1% and 2%
Total Cell Count [6]: 397 and 285

Cc1ccc(F)cc1C(=O)Nc1ccc(C(=O)N2Cc3cccn3Cc3ccccc32)c(Cl)c1 [LIXIVAPTAN]
Population Apoptotic (%) [1]: 69% and 84%
Population Healthy Nuclei (%) [1]: 55% and 82%
Population Hoechst High Intensity Objects (%) [1]: 3%
Population Membrane Permeable-Phenotype (%) [1]: 9% and 14%
Population Mitochondria Different-Phenotype (%) [1]: 9% and 10%
Population Mitotic Cells (%) [1]: 30% and 15%
Population Normal (%) [1]: 96%
Population Pyknosed Nuclei (%) [1]: 11% and 8%
Population Tubulin-Different-Phenotype (%) [1]: 7% and 11%
Total Cell Count [1]: 230 and 150
Population Apoptotic (%) [2]: 59% and 47%
Population Fragmented Nuclei (%) [2]: 34% and 13%
Population Healthy Nuclei (%) [2]: 49% and 69%
Population Hoechst High Intensity Objects (%) [2]: 5%
Population Membrane Permeable-Phenotype (%) [2]: 79% and 63%
Population Mitochondria Different-Phenotype (%) [2]: 42% and 55%
Population Mitotic Cells (%) [2]: 40% and 52%
Population Normal (%) [2]: 94%
Population Pyknosed Nuclei (%) [2]: 16%
Population Tubulin-Different-Phenotype (%) [2]: 85% and 77%
Total Cell Count [2]: 203 and 119
Population Apoptotic (%) [3]: 86% and 57%
Population Fragmented Nuclei (%) [3]: 26% and 14%
Population Healthy Nuclei (%) [3]: 64% and 81%
Population Hoechst High Intensity Objects (%) [3]: 1% and 4%
Population Membrane Permeable-Phenotype (%) [3]: 9% and 11%
Population Mitochondria Different-Phenotype (%) [3]: 9% and 13%
Population Normal (%) [3]: 98% and 95%
Population Pyknosed Nuclei (%) [3]: 8% and 4%
Population Tubulin-Different-Phenotype (%) [3]: 4% and 7%
Total Cell Count [3]: 257 and 171
Population Apoptotic (%) [4]: 59% and 66%
Population Fragmented Nuclei (%) [4]: 30% and 14%
Population Healthy Nuclei (%) [4]: 50% and 67%
Population Hoechst High Intensity Objects (%) [4]: 4%
Population Membrane Permeable-Phenotype (%) [4]: 65% and 54%
Population Mitochondria Different-Phenotype (%) [4]: 63% and 67%
Population Mitotic Cells (%) [4]: 40% and 33%
Population Normal (%) [4]: 95%
Population Pyknosed Nuclei (%) [4]: 18%
Population Tubulin-Different-Phenotype (%) [4]: 75% and 66%
Total Cell Count [4]: 207 and 119
Population Apoptotic (%) [5]: 87% and 95%
Population Fragmented Nuclei (%) [5]: 24% and 10%
Population Healthy Nuclei (%) [5]: 64% and 79%
Population Hoechst High Intensity Objects (%) [5]: 1% and 3%
Population Membrane Permeable-Phenotype (%) [5]: 9% and 13%
Population Mitochondria Different-Phenotype (%) [5]: 6% and 11%
Population Mitotic Cells (%) [5]: 12% and 5%
Population Normal (%) [5]: 98% and 96%
Population Pyknosed Nuclei (%) [5]: 11% and 10%
Population Tubulin-Different-Phenotype (%) [5]: 5%
Total Cell Count [5]: 378 and 206
Population Apoptotic (%) [6]: 75% and 92%
Population Fragmented Nuclei (%) [6]: 32% and 18%
Population Healthy Nuclei (%) [6]: 37% and 58%
Population Hoechst High Intensity Objects (%) [6]: 5% and 12%
Population Membrane Permeable-Phenotype (%) [6]: 49% and 60%
Population Mitochondria Different-Phenotype (%) [6]: 40% and 52%
Population Normal (%) [6]: 94% and 87%
Population Pyknosed Nuclei (%) [6]: 29% and 23%
Population Tubulin-Different-Phenotype (%) [6]: 44% and 57%
Total Cell Count [6]: 232 and 137
